Most compounds without a hit are left out; they make up all but 2.9% or so of the library.
M1 PAM parental: nonselective activator or artifact in parental CHO-K1 calcium assay; ATP EC20, Fluo-8 calcium fluorescence; 0% at ATP EC20, 100% at ATP max; activation, % at 3 µM; hit rate 0.02% among 360,000;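 active = activation above the run cutoff, the mean activation of all test compounds plus 3 SD, cut at about 40% in these data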;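 note: peak over basal fluorescence ratio in a 140 s read after ATP addition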
OX1R antag-1: human HCRTR1 antagonism; O43613; CHO/OX1R cells, Fluo-8 calcium fluorescence, orexin A; inhibition, % at 5 µM; hit rate 0.43% among 330,000; AID 434989;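 active = inhibition above its plate's threshold, mean inhibition of all tested compounds on the plate plus 3 SD, cut at about 37% in these data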
Target sequence (O43613 whole entry, looked up): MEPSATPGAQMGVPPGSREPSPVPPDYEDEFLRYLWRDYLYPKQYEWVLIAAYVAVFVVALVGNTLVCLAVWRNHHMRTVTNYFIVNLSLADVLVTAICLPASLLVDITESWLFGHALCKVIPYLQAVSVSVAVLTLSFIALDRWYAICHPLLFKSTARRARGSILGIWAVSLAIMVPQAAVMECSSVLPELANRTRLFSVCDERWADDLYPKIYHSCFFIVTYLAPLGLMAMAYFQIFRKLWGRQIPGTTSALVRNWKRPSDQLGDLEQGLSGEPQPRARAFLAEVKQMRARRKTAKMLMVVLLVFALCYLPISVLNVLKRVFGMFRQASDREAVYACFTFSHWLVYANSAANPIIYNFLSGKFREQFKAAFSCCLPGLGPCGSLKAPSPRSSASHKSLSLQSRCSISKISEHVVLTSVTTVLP
CHO-K1 Ca ag: counter-screen for M1 agonists: effect in parental CHO-K1 cells; Fluo-8 calcium fluorescence; scaled to maximal ATP response, vehicle zero; activation, % at 3 µM; hit rate 0.48% among 360,000; AID 602248; in the data active = activation above about 15%;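 note: untransfected CHO-K1 host cells lacking M1 receptor as counterscreen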
CHO-K1 Ca antag: counter-screen for M1 antagonists: effect in parental CHO-K1 cells. ATP-induced calcium, Fluo-8 fluorescence. inhibition, % at 3 µM. hit rate 0.6% among 360,000;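 active = inhibition above a per-plate cutoff, the plate's mean sample inhibition plus 3 SD, cut at about 24% in these data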
OX1R antag-2: antagonists of human orexin 1 receptor (OX1R). hit rate 1.8% among 330,000. AID 485270. inhibition, % at 6.6 µM. OX1R-expressing cells, FRET antagonist read-out; in the data active = inhibition mostly above about 38%, no sharp cut-off; inactive = mostly below about 40%
CHO parental Ca: signal in parental CHO cells, OX1R antagonist counter-screen; parental CHO-K1, ATP-induced calcium, Fluo-8 fluorescence; inhibition, % at 5.6 µM; hit rate 0.63% among 330,000;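 active = inhibition above that plate's mean sample inhibition plus 3 SD, cut at about 26% in these data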
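material = parental CHO cells | also added = ATP as calcium-mobilizing challenge | dosing = single point at 5.6 µM | detection = intracellular calcium via Fluo-8 no-wash fluorescent dye | read-out = % inhibition | benchmarks = low control ATP plus DMSO, high control DMSO only | repeats = one well per compound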
Each line names hits and unclear results; the compound was inactive in the other large screens.

Nc1cc(C(=O)O)c(N)c2c1C(=O)c1ccccc1C2=O	OX1R antag-2 115
CC(=O)N1CCN(S(=O)(=O)c2cccc(C(=O)NNC(=O)COc3ccc(F)cc3)c2)CC1	none
NC(=O)c1ccc(NC(=O)C#Cc2ccccc2)cc1	none
O=C(CCNC(=O)c1ccccc1Cl)Nc1cccc(S(=O)(=O)N2CCOCC2)c1	none
Cc1ccc(C(=O)N/N=C/c2ccc([N+](=O)[O-])s2)cc1	none
CC(C(=O)Nc1ccncc1)(c1ccccc1)c1ccccc1	none
CC(=O)Nc1cc(-c2cccc(F)c2)cn2c(-c3ccc(F)cc3)cnc12	none (no result: OX1R antag-1, OX1R antag-2, CHO parental Ca)
Cc1cc(C)cc(NS(=O)(=O)c2cnc(Cl)c(Cl)c2)c1	OX1R antag-1 52, CHO parental Ca 95
COc1ccc(N(CC(=O)N2CCc3ccccc3C2)S(=O)(=O)c2c(C)nn(C)c2C)cc1	OX1R antag-2 42
CCn1cc(SCC(=O)N2CCc3ccccc32)c2ccccc21	OX1R antag-2 36.1, CHO parental Ca 32.2
CCOC(=O)C1CCN(C(=O)/C(=C/c2ccccc2)NC(=O)c2ccccc2)CC1	CHO-K1 Ca ag 16
CC(C)(C)c1ccc(OCC(O)CN(CCO)CC(O)Cn2ccc3ccccc32)cc1 (stereo not drawn)	none
COc1ccc(NC(=O)CN2CCN(CC(=O)Nc3ccc(F)cc3F)CC2)cc1	none (no result: OX1R antag-1, OX1R antag-2, CHO parental Ca)
COc1cccc(/C=N/Nc2nnc(C)n2N)c1O	OX1R antag-2 71.2
CCN1CCN(c2ccc(S(=O)(=O)N3CCCCC3)cc2NC(=O)Cc2ccc(Cl)c(Cl)c2)CC1	CHO-K1 Ca ag 18.0, CHO-K1 Ca antag 28.7, CHO parental Ca 73.8
COc1cccc(NC(=O)CN2C(=O)CSc3ccc(S(=O)(=O)N4CCOCC4)cc32)c1	none
CCC(C)/C(C)=N/Nc1ccc(S(N)(=O)=O)cc1[N+](=O)[O-] (stereo not drawn)	OX1R antag-2 76
CC1/C(=N/O)CC(c2ccccc2)NC1c1ccccc1 (stereo not drawn)	none
CCN(CC)c1ccc(C(=C2C=CC(=[N+](CC)CC)C=C2)c2ccc(N(CC)CC)cc2)cc1	none (no result: OX1R antag-1, OX1R antag-2, CHO parental Ca)
C=CS(=O)(=O)c1ccc(Oc2ccc(S(=O)(=O)C=C)cc2)cc1	CHO-K1 Ca ag 15.2
COc1ccc2[nH]c3c(c2c1)CCn1c-3nc2ccccc2c1=O	OX1R antag-2 47
O=C1NCCCC1C(=O)N/N=C/c1cccc([N+](=O)[O-])c1 (stereo not drawn)	none
Cc1ccc(/C=N/NC(=O)c2nnn(-c3nonc3N)c2CSc2ccccc2)cc1	none
COc1cccc(C2CC(=O)C3=C(C2)Nc2ccccc2N(C(=O)CCC(=O)O)C3c2ccc(F)cc2)c1 (stereo not drawn)	CHO parental Ca 99.4
COc1cc(S(=O)(=O)Nc2cc(C)cc(C)c2)ccc1F	none
Cc1cc(NC(=O)COC(=O)c2cc([N+](=O)[O-])ccc2N2CCOCC2)ccc1Br	OX1R antag-2 37
N#C/C(=C\c1ccc(C(=O)O)cc1)c1ccccn1	none
N#C/C(=N/Nc1ccc(OC(F)(F)F)cc1)C(N)=S	OX1R antag-1 40.5, OX1R antag-2 53.9
Cc1cc(C(=O)N/N=C/c2ccc(-c3ccccc3Cl)o2)n[nH]1	OX1R antag-2 69.5
COc1cc(C)ccc1OCC(=O)OCC(=O)c1[nH]c(C)c(C(C)=O)c1C	none
Cc1cc(C(=O)N/N=C/c2ccc(C)s2)n[nH]1	none
Nc1ccc2c3c(cccc13)CC2	OX1R antag-1 71, CHO parental Ca 60
O=C(COc1cccc2ccccc12)Nc1cc(Cl)ccc1C(=O)O	OX1R antag-2 67.0
Cc1ccc(/C=C(/NC(=O)c2ccccc2)C(=O)NC(Cc2c[nH]c3ccccc23)C(=O)O)cc1 (stereo not drawn)	none
O=[N+]([O-])c1c(NCCCO)cc(SCc2ccco2)c2nonc12	OX1R antag-2 61
O=C(CCn1c(=S)[nH]c2cc3c(cc2c1=O)OCO3)NCCc1ccccc1Cl	none (no result: OX1R antag-1, OX1R antag-2, CHO parental Ca)
Nc1c([N+](=O)[O-])c(=O)sc2ccccc12	CHO-K1 Ca ag 15
COc1cc(NC(=O)CSc2nc(C3CC3)nc3ccccc23)cc(OC)c1	OX1R antag-2 47
COc1cccc(CN(C(=O)Cn2nnc(-c3ccccc3F)n2)C(C(=O)NC(C)(C)C)c2ccncc2)c1 (stereo not drawn)	none
COc1ccc(C(=O)Cn2c(N3CCCCC3)nc3c2c(=O)n(C)c(=O)n3C)cc1OC	CHO-K1 Ca ag 18 (no result: OX1R antag-1, OX1R antag-2, CHO parental Ca)
CC(=NNc1nc2ccccc2o1)c1ncccn1	CHO-K1 Ca antag 31 (no result: OX1R antag-1, OX1R antag-2, CHO parental Ca)
COc1cc(CNn2c(C)n[nH]c2=S)cc(Br)c1OCc1ccc(F)cc1	none
CCCNC(=S)N1CCN(c2nc(-c3cccc(OC)c3)cs2)CC1	none
COc1ccc(CNC[C@@H](CCCCN(C)Cc2ccc(OC)cc2)N2C[C@H](c3ccccc3)N(CCc3ccc(Cl)c(Cl)c3)C(=O)C2=O)cc1	CHO-K1 Ca ag 30
CN(C)S(=O)(=O)N1CCC(Oc2cccc(C(=O)NC3CCCCCC3)c2)CC1	CHO-K1 Ca ag 15
O=C(Nc1ccc(F)cc1)Nc1cc(OCC(F)(F)F)cc(OCC(F)(F)F)c1	CHO-K1 Ca antag 32.1, CHO parental Ca 40.2
Nc1cc(-c2ccc(Cl)cc2)nn1S(=O)(=O)c1ccccc1	CHO parental Ca 48.4
COc1ccccc1-c1cc(NC(C)=O)c2ncc(-c3ccccc3)n2c1	none (no result: OX1R antag-1, OX1R antag-2, CHO parental Ca)
Cc1cc(/C=C2\SC(=S)NC2=O)cc(C)c1O	OX1R antag-2 46
CCOC(=O)c1c(C)[nH]c(C)c1S(=O)(=O)N1CCN(c2cccc(C)c2)C(C)C1 (stereo not drawn)	none
CCc1nc2c(OCc3cccc(Cl)c3)cccn2c1N(C)C(=O)C1CC1	none (no result: OX1R antag-1, OX1R antag-2, CHO parental Ca)
NC(=O)c1ccc(SCC(=O)OCC(=O)N2CCCC2=O)c([N+](=O)[O-])c1	OX1R antag-2 67
CC1CCN(C(=O)c2[nH]cnc2C(=O)Nc2ccccc2F)CC1	none (no result: OX1R antag-1, OX1R antag-2, CHO parental Ca)
O=C1CSC(=S)N1/N=C/c1cc(Br)c(O)c(Br)c1	OX1R antag-1 89.9, CHO-K1 Ca ag 106.3, CHO-K1 Ca antag 45.0, CHO parental Ca 74.7
Cc1cc(C(=O)CSc2nnc(-c3cccs3)n2Cc2ccccc2)c(C)n1C	none
O=c1[nH]c(=S)[nH]cc1Oc1ccccc1	none (no result: OX1R antag-1, OX1R antag-2, CHO parental Ca)
O=C(c1cc2ccccc2o1)N1CCC(N2CCC(C(=O)N3CCCC3)CC2)CC1	CHO-K1 Ca antag 24.1
COc1ccccc1CNc1nc(Nc2ccccc2-n2cccn2)c2sccc2n1	none (no result: OX1R antag-1, OX1R antag-2, CHO parental Ca)
COc1cc(/C=C2\SC(=S)N(NS(=O)(=O)c3ccccc3)C2=O)cc(OC)c1OC	none
CN(C)c1ccc(-c2nc3ccccc3c(=O)[nH]2)cc1	OX1R antag-2 57
Cc1ccc(/C=N/NC(=O)c2nnn(-c3nonc3N)c2CN(C)C)s1	none
CCOC(=O)c1csc(NC(=O)CN2CCCCC2)n1	none
N#C/C(N=Nc1ccccc1O)=N\Nc1ccccc1O	CHO-K1 Ca ag 16
Cc1cnc(C(=O)OCc2cc(=O)n3c(C)cccc3n2)cn1	none

High-throughput results (PubChem BioAssay)
